High-throughput results deposited in PubChem BioAssay by several laboratories.
Hits are enriched below; roughly 1.2% of the tested compounds scored in any of these assays.
zfTRPN1 agonist = agonists of zebrafish TRPN1 channel; 220,000 tested, 0.18% active; activation, % at 3 µM; HEK293 zebrafish TRPN1-YFP, Fluo-8 calcium fluorescence; 100% = response to 87 µM carbachol;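 active = activation above its plate's cutoff, the mean activation of test wells on that plate plus 3 SD, cut at about 19% in these data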
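Material: zebrafish TRPN1-YFP in HEK293 cells; Doses: single test compound dose, 3 µM nominal, 0.3% DMSO; Timing: dye loading 1 h at 37 °C, then 30 min room temperature; Technique: intracellular calcium fluorescence with Fluo-8; Benchmarks: high carbachol 87 µM, low DMSO alone.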
CRFBP-R2 block = blocks CRF-induced signaling of the CRF-BP/CRF-R2 complex. 350,000 tested, 0.59% active. HEK293 CRF-R2/CRF-BP, CRF-induced calcium fluorescence. inhibition, % at 11.8 µM. AID 588475;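 active = inhibition of the ligand-induced calcium signal above about 50% at the single tested concentration, limit read from the data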
CRFBP-R2 agonist = agonists of human CRF-binding protein/CRF-R2 receptor complex; activation, % at 13.2 µM; HEK293 CRF-R2/CRF-BP, calcium dye fluorescence (FLIPR); percent of saturating CRF peptide response; 350,000 tested, 0.46% active; AID 588473;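 active = activation of at least 50%, plus an integration ratio under a set limit after plate pattern correction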
TRPML3 ag = agonists of human TRPML3 channel. Q8TDD5. HEK293 TRPML3-YFP, Fluo-8 calcium fluorescence; 100% = the carbachol control signal. activation, % at 3 µM. 220,000 tested, 0.29% active. AID 1448;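 active = activation above its plate's cutoff, the mean activation of the plate's test wells plus 3 SD, cut at about 12% in these data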
Target sequence (Q8TDD5 whole entry, looked up): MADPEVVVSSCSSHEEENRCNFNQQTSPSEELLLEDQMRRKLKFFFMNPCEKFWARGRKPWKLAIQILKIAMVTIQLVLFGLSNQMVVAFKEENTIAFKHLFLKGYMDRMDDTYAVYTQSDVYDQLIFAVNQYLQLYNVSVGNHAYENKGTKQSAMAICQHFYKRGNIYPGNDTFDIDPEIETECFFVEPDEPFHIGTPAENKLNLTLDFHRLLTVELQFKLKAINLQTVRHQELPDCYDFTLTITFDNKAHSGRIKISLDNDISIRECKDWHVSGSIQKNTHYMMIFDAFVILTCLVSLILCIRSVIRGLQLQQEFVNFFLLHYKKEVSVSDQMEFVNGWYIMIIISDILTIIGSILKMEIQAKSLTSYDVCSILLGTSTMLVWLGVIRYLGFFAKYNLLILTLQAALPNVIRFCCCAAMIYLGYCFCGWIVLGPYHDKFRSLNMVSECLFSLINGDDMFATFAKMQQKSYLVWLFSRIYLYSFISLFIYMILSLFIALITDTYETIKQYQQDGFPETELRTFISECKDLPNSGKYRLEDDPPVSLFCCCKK
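system = HEK293 cells stably carrying human TRPML3-YFP | doses = one concentration, 3 µM nominal, 0.3% DMSO | timing = dye loading 1 h 37 °C then 30 min ambient, 125 s read | detection = Fluo-8 calcium dye fluorescence, ex 470-495, em 515-575 nm | benchmarks = high control carbachol 87 µM, low control DMSO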
Of the large screens only hits and unclear results are named; the others gave an inactive call.

CC(=O)c1cc(C#N)c(NCc2cc(-c3ccccc3)no2)nc1C	none
CCn1cc(/C=C/c2cc[n+](C)cc2)c2ccccc21	CRFBP-R2 agonist 56 (no result: zfTRPN1 agonist, TRPML3 ag)
CN(CC(=O)NC1CCCc2ccccc21)C1CCCCC1 (stereo not given)	none
Cc1ccc(NC(=O)C2CCCN2C(=O)c2cccs2)cc1C (stereo not given)	CRFBP-R2 block 54 (no result: zfTRPN1 agonist, TRPML3 ag)
OC(Cn1cncn1)c1ccc(Cl)cc1Cl (stereo not given)	none
C#CCOCCOCCOCCNc1nc(N2CCN(C(=O)CCCCCCCCCCNC(=O)[C@H](CCCCN)n3cc(C)nn3)CC2)nc(N2CCN(C(=O)CCCCCCCCCCNC(=O)[C@@H]([C@H](C)O)n3cc(C)nn3)CC2)n1	none (no result: zfTRPN1 agonist, TRPML3 ag)
COCCCn1c(SCC(=O)Nc2ccccc2F)nnc1-c1ccoc1C	CRFBP-R2 block 103 (no result: zfTRPN1 agonist, TRPML3 ag)
COc1ccc(/C=C2\S/C(=N/S(=O)(=O)c3cccs3)NC2=O)cc1	CRFBP-R2 block 69
O=C1c2ccccc2S(=O)(=O)N1CC(O)COc1ccc(Cl)cc1 (stereo not given)	none
O=C(CC(=O)Nc1ccc(Cl)cc1Cl)Nc1ccc(Cl)cc1Cl	none (no result: zfTRPN1 agonist, TRPML3 ag)
CC1CCN(CCOc2ccc(C(=O)c3ccccc3)cc2)CC1	none (no result: zfTRPN1 agonist, TRPML3 ag)
O=C(Oc1ccc2c(c1)O/C(=C\c1ccncc1)C2=O)c1cccs1	none
Cc1cc(C)c(S(=O)(=O)N2CCCCC2)c(C)c1N(C)S(=O)(=O)c1ccccc1	TRPML3 ag 55
Nc1cc(C(=O)OCC(=O)N2CCN(C(=O)COC(=O)c3ccc(Cl)c(N)c3)CC2)ccc1Cl	none (no result: zfTRPN1 agonist, TRPML3 ag)
O=C(COC(=O)C1CCN(S(=O)(=O)c2ccc3c(c2)OCCO3)CC1)NC1CCS(=O)(=O)C1 (stereo not given)	CRFBP-R2 block 115 (no result: zfTRPN1 agonist, TRPML3 ag)
CCC(C)[C@H](NC(=O)[C@@H]1Cc2ccccc2CN1C(=O)OC(C)(C)C)C(=O)NCC1CCC(C(=O)O)CC1 (stereo not given in full)	CRFBP-R2 block 81
O=C(c1cc2c(s1)-c1ccccc1OC2)N1CCN(c2ccccn2)CC1	none
Cc1cccc(N2C(N)=NC(N)=NC23CCCCC3)c1	CRFBP-R2 block 52
Cn1nnnc1SCC(=O)c1ccc(Br)s1	none
Cc1cccc(N(Cc2ccccc2)C(=O)CCl)c1	none
CN(CC(=O)Nc1ccc(Cl)c(C(F)(F)F)c1)C(=O)CCN1C(=O)C2CCCCC2C1=O (stereo not given)	none (no result: zfTRPN1 agonist, TRPML3 ag)
OC1CCC(NC(=S)Nc2ccc(SC(F)F)cc2)CC1 (stereo not given)	none
C=C(C)COc1ccc(-c2[nH]ncc2Oc2ccccc2OC)c(O)c1	CRFBP-R2 block 51
O=C(COc1ccc(Cl)cc1Cl)Nc1ccccc1F	CRFBP-R2 block 125 (no result: zfTRPN1 agonist, TRPML3 ag)
CCN1CCc2c(sc(NC(=O)Nc3ccc(Cl)c(Cl)c3)c2C(N)=O)C1	zfTRPN1 agonist 195, CRFBP-R2 agonist 239, TRPML3 ag 84
O=c1c2cc(Cl)ccc2nc(-c2ccc([N+](=O)[O-])cc2)n1O	none
C#CCOCCOCCOCCNc1nc(N2CCN(C(=O)CCCCCCCCCCNC(=O)[C@H](CCCCN)n3cc(CCO)nn3)CC2)nc(N2CCN(C(=O)CCCCCCCCCCNC(=O)[C@H](CCCCN)n3cc(C[C@@H](C)CC)nn3)CC2)n1	CRFBP-R2 agonist 146 (no result: zfTRPN1 agonist, TRPML3 ag)
Cc1ccc(C)c(NC(=O)c2ccccc2NS(=O)(=O)c2cc([N+](=O)[O-])ccc2C)c1	zfTRPN1 agonist 27, CRFBP-R2 block 78, CRFBP-R2 agonist 63, TRPML3 ag 18
Cc1nc2ccccc2c(=O)n1CCc1ccccc1	none (no result: zfTRPN1 agonist, TRPML3 ag)
Cc1nn(C(C)C(=O)O)c(=O)c2ccccc12 (stereo not given)	CRFBP-R2 block 57
COc1cccc(C2=CC(c3ccccc3)n3ncnc3N2)c1 (stereo not given)	none (no result: CRFBP-R2 block, CRFBP-R2 agonist)
Cc1cccc(C)c1OCC(=O)N=Nc1c(O)[nH]c2ccc(Br)cc12	none
O=C(Nc1ccncc1)c1cc(-c2ccccn2)nc2ccccc12	none
O=C(COC(=O)COc1ccc(Cl)cc1)NCc1ccc2c(c1)OCO2	none (no result: zfTRPN1 agonist, TRPML3 ag)
CCCCCOC(=O)Cc1c(O)c2ccccc2n(C)c1=O	none
CCN(CC)C(=O)c1cc2cc([N+](=O)[O-])ccc2s1	none
COc1ccccc1C(=O)Oc1ccc2c(c1)O/C(=C\c1ccncc1)C2=O	CRFBP-R2 agonist 124
Cn1c(C(=O)NCCc2ccccc2)cc(=O)n(C)c1=O	CRFBP-R2 block 71
CCOc1ccc(S(=O)(=O)N2CCN(C)CC2)c(C)c1C	none
CN(C)C/C(Cl)=C(\Cl)c1ccccc1	none
Cc1nc(-c2c(C(F)(F)F)noc2-c2ccc(O)cc2O)cs1	CRFBP-R2 block 54
CCOc1ccc(NC(=O)c2sc(N3CCOCC3)nc2-c2ccccc2)cc1	none
O=C(O)C1=CCCNC1	CRFBP-R2 block 57 (no result: zfTRPN1 agonist, TRPML3 ag)
O=C(NC(C(=O)N/N=C/c1ccccc1)c1n[nH]c(=O)c2ccccc12)c1ccccc1 (stereo not given)	CRFBP-R2 agonist 98
O=C(NNC(=O)c1ccccc1C(=O)O)c1ccc(O)cc1	CRFBP-R2 block 58
